Columns and labels:
[1] = target: T1, Mineralocorticoid receptor (Homo sapiens, UniProt P08235); experiment: Displacement of [3H]methyltrienolone from human mineralocorticoid receptor expressed in HEK293 cells; assay type: cell-based
T1 sequence (P08235 whole entry): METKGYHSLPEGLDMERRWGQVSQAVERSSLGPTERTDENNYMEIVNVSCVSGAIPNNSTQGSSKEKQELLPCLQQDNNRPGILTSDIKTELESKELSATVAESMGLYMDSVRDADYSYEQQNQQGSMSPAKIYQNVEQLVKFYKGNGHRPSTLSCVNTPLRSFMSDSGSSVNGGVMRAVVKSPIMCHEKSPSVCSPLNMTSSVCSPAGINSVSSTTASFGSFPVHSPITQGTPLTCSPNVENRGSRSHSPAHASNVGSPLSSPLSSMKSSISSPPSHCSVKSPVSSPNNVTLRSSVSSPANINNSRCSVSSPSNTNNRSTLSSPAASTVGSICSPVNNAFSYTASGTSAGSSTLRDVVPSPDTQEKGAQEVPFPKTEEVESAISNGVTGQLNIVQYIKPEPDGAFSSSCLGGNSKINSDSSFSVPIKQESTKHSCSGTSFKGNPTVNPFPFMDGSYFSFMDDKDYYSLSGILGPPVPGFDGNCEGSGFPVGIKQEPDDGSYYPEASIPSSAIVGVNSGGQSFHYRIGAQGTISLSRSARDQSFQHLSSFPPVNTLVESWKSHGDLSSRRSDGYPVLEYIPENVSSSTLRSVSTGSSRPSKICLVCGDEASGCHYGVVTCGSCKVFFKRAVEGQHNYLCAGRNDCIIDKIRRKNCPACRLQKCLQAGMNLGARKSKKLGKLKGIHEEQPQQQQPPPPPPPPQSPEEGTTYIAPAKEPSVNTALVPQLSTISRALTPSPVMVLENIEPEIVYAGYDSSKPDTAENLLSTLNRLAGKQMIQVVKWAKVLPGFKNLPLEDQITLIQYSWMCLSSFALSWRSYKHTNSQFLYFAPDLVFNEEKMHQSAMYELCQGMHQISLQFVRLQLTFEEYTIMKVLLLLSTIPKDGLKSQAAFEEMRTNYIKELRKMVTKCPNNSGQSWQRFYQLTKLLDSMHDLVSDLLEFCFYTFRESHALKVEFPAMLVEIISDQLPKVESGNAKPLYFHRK
How it was run: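 Competitive binding to recombinant full-length human receptors against tritium-labelled standards. Values are geometric means of at least duplicate determinations.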

[2] = target: T2, Androgen receptor (Homo sapiens, UniProt P10275); experiment: Displacement of [3H]methyltrienolone from human androgen receptor expressed in HEK293 cells; assay type: cell-based
T2 sequence (P10275 whole entry): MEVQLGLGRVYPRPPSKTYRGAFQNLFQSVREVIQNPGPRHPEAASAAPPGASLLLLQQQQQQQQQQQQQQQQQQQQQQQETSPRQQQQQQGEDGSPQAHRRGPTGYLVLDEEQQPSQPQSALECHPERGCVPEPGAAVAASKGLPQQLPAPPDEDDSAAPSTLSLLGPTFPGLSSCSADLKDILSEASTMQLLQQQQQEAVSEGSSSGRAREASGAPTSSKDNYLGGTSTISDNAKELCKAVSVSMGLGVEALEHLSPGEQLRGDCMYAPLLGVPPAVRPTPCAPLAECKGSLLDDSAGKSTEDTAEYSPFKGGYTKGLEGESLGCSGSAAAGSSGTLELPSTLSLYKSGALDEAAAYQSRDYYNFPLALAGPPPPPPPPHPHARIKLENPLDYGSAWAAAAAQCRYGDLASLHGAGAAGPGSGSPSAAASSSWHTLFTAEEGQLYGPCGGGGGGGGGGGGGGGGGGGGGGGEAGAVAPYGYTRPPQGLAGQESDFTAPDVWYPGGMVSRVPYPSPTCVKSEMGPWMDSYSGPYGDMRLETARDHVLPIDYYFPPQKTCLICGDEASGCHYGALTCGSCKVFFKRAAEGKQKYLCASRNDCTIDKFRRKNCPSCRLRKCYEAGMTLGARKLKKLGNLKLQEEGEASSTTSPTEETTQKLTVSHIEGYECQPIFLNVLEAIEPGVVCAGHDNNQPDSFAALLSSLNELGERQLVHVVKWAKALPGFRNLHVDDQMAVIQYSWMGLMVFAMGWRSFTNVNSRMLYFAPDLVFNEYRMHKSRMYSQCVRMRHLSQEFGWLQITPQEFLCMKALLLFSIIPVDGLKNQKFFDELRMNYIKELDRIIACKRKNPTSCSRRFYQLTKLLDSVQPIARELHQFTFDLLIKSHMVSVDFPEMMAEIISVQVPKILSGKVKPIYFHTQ

[3] = target: T3, Progesterone receptor (Homo sapiens) (UniProt P06401); experiment: Antagonist activity at human progesterone receptor expressed in HEK293 cells assessed as inhibition of […]-induced transcriptional activity by GRE-driven luciferase reporter gene assay relative to untreated control; assay type: functional, cell-based; design: concentration or dose not given beside the values; details: concentration not given here
T3 sequence (whole entry): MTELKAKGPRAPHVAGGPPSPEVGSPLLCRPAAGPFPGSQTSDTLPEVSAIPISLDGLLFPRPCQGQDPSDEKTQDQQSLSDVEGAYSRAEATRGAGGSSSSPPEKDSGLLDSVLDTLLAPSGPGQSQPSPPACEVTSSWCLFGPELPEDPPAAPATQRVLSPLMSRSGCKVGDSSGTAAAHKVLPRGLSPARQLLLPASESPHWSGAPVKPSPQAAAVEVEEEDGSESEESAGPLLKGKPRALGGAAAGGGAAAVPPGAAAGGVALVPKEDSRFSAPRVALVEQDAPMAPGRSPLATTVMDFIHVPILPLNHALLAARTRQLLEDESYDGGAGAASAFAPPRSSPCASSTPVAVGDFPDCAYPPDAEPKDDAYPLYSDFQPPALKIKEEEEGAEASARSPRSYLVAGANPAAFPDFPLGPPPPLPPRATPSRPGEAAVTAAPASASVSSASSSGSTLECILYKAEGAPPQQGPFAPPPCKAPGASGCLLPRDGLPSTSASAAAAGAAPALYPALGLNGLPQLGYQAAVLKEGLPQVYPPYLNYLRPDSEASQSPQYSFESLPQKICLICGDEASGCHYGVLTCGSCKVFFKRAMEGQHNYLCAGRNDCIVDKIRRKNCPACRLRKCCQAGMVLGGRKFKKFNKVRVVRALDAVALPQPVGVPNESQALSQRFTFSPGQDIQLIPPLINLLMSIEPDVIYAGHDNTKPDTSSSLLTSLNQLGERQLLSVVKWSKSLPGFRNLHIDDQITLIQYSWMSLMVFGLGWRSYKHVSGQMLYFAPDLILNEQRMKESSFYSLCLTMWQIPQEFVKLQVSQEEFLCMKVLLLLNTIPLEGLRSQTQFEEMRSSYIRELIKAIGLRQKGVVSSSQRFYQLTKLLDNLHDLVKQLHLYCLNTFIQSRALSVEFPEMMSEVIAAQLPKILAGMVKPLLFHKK
How it was run: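 Transcription assay in HEK293 cells cotransfected with full-length human receptor. Values are geometric means of at least duplicate determinations.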

Compound | Ki [1] [nM] | Ki [2] [nM] | inhibition [3] [%]
Cn1cc(-c2ccc(C#N)cc2)c2ccc(NS(C)(=O)=O)cc21 | > 4170 | > 4020 | 87.8
COc1cc(-c2cn(C(C)C)c3cc(NS(C)(=O)=O)ccc23)ccc1C#N | 1390 | 490 | 97.4
CC[C@@H](C)n1cc(-c2ccc(C#N)cc2)c2ccc(NS(C)(=O)=O)cc21 | 1440 | 2550 | 96.2
CC[C@H](C)n1cc(-c2ccc(C#N)cc2)c2ccc(NS(C)(=O)=O)cc21 | 1000 | 1740 | 96.8
CC(c1ccc(F)cc1)(c1c[nH]c2c(NS(C)(=O)=O)cccc12)C1CC1 (stereo not given) | 0.64 | 220 | 91.7
CC(C)n1cc(-c2ccc(C#N)cc2)c2ccc(NS(C)(=O)=O)cc21 | 1490 | > 3900 | 96.2
COc1ccc(C(c2ccccc2)c2c[nH]c3ccccc23)cc1 (stereo not given) | 86.8 | 68.9 | 86.5
CCn1cc(-c2ccc(C#N)cc2)c2ccc(NS(C)(=O)=O)cc21 | 1770 | 2590 | 97
Cc1cc(-c2cn(C(C)C)c3cc(NS(C)(=O)=O)ccc23)ccc1C#N | 126 | 403 | 95.8
CC(C)n1cc(-c2ccc(C#N)c(F)c2)c2ccc(NS(C)(=O)=O)cc21 | 849 | 648 | 94.9
